# Results: ChEMBL document CHEMBL4602720, “Degradation versus Inhibition: Development of Proteolysis-Targeting Chimeras for Overcoming Statin-Induced Compensatory Upregulation of 3-Hydroxy-3-methylglutaryl Coenzyme A Reductase” (J Med Chem, 2020)
# Calls of active or inactive are those of the source.
# What was measured:
# [1] = target: T1, Protein cereblon/3-hydroxy-3-methylglutaryl-coenzyme A reductase (Cricetulus griseus) (UniProt P00347+G3H338); experiment: Protac activity at CRBN/HMGCR in Insig-1/Insig-2 deficient Chinese hamster SRD15 cells assessed as HMGCR level at 1 uM after 16 hrs in presence of 0.1 uM pomalidomide by immunoblotting analysis (reference value: 1)
# Huh-7 [2] = experiment: Inhibition of cholesterol biosynthesis in human HuH7 cells preincubated for 14 hrs and followed by addition of 14C-acetate and measured after 2 hrs by TL method; type: functional, cell-based
# Outline: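 Sterol-depleted Huh7 cells (Medium B plus 5% lipoprotein-deficient serum) treated at varying concentrations for 14 h, pulse-labelled with ¹⁴C-acetate 1 μCi/μL for 2 h, washed, lysed in 0.1 M NaOH; lipids separated by TLC, ¹⁴C-cholesterol read by phosphorimager, DMSO set to 1.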
# [3] = target: T1, Protein cereblon/3-hydroxy-3-methylglutaryl-coenzyme A reductase (Cricetulus griseus); experiment: Protac activity at CRBN/HMGCR in Insig-1/Insig-2 deficient Chinese hamster SRD15 cells assessed as HMGCR level at 0.1 uM after 16 hrs by immunoblotting analysis (reference value: 1)
# Outline: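 Dose-response in SRD15 cells in Medium A with 5% FBS, 16 h treatment, DMSO final 0.1% or lower. RIPA lysates immunoblotted for HMGCR. HMGCR densitometry normalized to actin, with the DMSO group set to 1. Three repeats. DC50 is taken from a dose-response fit of the semi-quantitative blots, mean of 3 independent experiments.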
# [4] = target: T1, Protein cereblon/3-hydroxy-3-methylglutaryl-coenzyme A reductase (Cricetulus griseus); experiment: (§1) Protac activity at CRBN/HMGCR in Insig-1/Insig-2 deficient Chinese hamster SRD15 cells assessed as induction of HMGCR degradation after 16 hrs by immunoblotting analysis
# Outline: (§2)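 SRD15 cells treated with compound at varying concentrations for 16 h, final DMSO ≤0.1%; RIPA lysates (Lowry protein) immunoblotted for HMGCR, densitometry normalized to actin, DMSO set to 1; DC50 = concentration giving 50% loss versus DMSO, fitted to dose-response curve, mean of 3 independent experiments.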
# [5] = target: T2, Protein cereblon/3-hydroxy-3-methylglutaryl-coenzyme A reductase (Cricetulus griseus, UniProt P00347+G3H338); experiment: as §1; outline: as §2
# T2 sequence (P00347 whole entry): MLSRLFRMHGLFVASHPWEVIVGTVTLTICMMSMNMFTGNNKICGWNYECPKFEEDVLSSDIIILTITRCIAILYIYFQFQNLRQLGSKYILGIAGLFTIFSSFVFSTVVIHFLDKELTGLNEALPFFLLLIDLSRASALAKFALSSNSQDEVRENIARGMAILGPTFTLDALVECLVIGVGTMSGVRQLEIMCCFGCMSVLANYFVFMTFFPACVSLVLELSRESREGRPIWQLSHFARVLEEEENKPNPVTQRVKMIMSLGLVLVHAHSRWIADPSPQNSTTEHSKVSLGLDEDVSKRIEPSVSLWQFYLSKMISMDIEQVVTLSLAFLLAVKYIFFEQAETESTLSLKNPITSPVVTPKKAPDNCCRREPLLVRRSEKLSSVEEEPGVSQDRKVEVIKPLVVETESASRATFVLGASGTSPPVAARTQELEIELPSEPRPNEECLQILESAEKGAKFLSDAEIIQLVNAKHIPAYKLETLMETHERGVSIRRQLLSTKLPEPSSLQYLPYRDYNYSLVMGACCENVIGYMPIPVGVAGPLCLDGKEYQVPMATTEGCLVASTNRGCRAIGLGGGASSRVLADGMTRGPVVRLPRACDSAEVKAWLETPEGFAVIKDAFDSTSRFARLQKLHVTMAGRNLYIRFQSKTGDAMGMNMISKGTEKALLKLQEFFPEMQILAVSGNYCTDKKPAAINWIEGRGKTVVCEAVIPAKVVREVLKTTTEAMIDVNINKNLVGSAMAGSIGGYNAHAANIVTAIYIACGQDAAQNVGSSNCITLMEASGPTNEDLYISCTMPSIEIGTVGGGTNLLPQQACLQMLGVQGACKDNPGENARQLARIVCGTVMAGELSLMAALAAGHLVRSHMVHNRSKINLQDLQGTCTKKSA
# T2 sequence (G3H338 whole entry): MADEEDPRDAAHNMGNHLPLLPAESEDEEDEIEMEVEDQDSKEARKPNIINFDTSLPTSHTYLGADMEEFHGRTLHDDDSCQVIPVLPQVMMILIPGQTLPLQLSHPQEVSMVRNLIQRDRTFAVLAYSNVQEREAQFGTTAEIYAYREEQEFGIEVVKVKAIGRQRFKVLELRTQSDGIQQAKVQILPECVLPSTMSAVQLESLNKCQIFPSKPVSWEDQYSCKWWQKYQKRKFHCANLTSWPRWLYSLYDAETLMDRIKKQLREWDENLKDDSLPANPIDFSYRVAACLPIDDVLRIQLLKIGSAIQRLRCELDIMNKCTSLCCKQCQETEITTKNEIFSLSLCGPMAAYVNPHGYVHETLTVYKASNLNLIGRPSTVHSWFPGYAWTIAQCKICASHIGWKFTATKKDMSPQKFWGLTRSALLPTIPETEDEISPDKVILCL
# [6] = Effect on HMGCR mRNA expression in Chinese hamster SRD15 cells at 1 uM after 16 hrs by quantitative real-time PCR analysis; type: ADME, Cricetulus griseus
# Outline: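 SRD15 cells (Insig-1/Insig-2-deficient CHO-7) in Medium A with 5% FBS, compound for 16 h; Hmgcr mRNA by quantitative real-time PCR in triplicate, comparative CT method normalized to hamster GAPDH, control defined as 1; mean ± s.d., n = 3 independent experiments.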
# [7] = target: Protein cereblon/3-hydroxy-3-methylglutaryl-coenzyme A reductase (Homo sapiens) (UniProt P04035+Q96SW2); experiment: Protac activity at human Flag-tagged CRBN/T7-tagged HMGCR expressed in Chinese hamster SRD15 cells transfected with HA-tagged ubiquitin assessed as increase in HMGCR immunoprecipitation 1 uM preincubated for 16 hrs followed by MG132 addition addition and measured after 5 hrs by Western blot analysis; type: cell-based
# Chain of Protein cereblon/3-hydroxy-3-methylglutaryl-coenzyme A reductase (Homo sapiens) (P04035 whole entry, looked up): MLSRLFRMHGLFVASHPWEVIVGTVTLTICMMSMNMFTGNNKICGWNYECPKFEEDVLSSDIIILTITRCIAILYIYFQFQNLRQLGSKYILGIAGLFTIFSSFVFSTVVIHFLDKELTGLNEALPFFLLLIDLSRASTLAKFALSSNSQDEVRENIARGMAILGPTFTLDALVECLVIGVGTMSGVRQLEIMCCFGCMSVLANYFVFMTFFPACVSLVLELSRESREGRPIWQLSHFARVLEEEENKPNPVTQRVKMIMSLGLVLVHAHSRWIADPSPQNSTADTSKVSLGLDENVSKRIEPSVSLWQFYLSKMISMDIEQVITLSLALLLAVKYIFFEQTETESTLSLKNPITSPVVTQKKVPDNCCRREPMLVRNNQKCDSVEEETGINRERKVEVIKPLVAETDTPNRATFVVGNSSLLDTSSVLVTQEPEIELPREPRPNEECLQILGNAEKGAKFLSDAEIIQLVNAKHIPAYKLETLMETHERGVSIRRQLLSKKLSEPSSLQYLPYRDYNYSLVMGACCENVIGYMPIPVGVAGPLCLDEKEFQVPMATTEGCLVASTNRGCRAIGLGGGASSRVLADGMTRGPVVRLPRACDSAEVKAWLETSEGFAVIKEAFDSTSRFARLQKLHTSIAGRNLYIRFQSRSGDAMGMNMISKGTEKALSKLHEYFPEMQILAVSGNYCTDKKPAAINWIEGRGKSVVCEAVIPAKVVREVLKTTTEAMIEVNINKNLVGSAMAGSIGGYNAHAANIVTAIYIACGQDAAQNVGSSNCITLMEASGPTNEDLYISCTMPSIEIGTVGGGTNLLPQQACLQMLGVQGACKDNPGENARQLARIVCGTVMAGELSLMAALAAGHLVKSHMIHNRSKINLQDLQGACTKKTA
# Chain of Protein cereblon/3-hydroxy-3-methylglutaryl-coenzyme A reductase (Homo sapiens) (Q96SW2 whole entry, looked up): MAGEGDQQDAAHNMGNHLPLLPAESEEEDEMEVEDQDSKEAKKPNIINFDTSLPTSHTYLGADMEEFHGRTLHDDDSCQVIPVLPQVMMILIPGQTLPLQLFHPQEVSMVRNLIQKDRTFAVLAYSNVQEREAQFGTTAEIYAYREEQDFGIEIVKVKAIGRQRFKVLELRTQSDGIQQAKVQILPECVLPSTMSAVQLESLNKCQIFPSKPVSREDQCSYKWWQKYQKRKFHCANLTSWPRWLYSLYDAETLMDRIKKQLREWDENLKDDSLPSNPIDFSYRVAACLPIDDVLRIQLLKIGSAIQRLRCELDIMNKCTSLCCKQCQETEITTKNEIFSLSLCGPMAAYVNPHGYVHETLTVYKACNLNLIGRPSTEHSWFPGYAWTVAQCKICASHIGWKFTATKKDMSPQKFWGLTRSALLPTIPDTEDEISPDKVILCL
# Huh-7 [8] = experiment: Effect on total neutral lipid in human HuH7 cells assessed change in lipid droplet count at 1 uM after 16 hrs by Oil Red O staining based method; type: ADME, cell-based; settings: huh-7, 16 h
# Outline: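 Huh7 cells on glass coverslips, treated, fixed in 4% paraformaldehyde in PBS 30 min at room temperature, stained 15 min with 0.5% (w/v) Oil Red O in propylene glycol, washed in water; lipid droplets examined relative to DMSO.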
smiles,measurement,setting,value
CC(C)c1c(C(=O)Nc2ccccc2)c(-c2cccc(OCCCc3cn(CCOCCOCCOCCOCCNc4cccc5c4C(=O)N(C4CCC(=O)NC4=O)C5=O)nn3)c2)c(-c2ccc(F)cc2)n1CC[C@@H](O)C[C@@H](O)CC(=O)O (stereo partly drawn),fold change (FC),[1],0.4
same,inhibition,Huh-7 [2],Active
same,fold change (FC),[3],0.6
same,Activity,[4],Dose-dependent effect
same,DC50,[5],100 nM
same,Activity,[6],Non-Toxic
same,Activity,[7],Active
same,Activity,Huh-7 [8],Non-Toxic
